{
  "source": "ChEMBL document CHEMBL3860028",
  "about": "“Bioactive Phenanthrene and Bibenzyl Derivatives from the Stems of Dendrobium nobile” (J Nat Prod, 2016)",
  "key": {"[1]": {"experiment": "Cytotoxicity against human HeLa cells assessed as decrease in cell viability after 6 days by MTT assay", "type": "functional, cell-based", "conditions": "144 h", "outline": "(§1)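 Cell lines from College of Pharmacy, Hebei University, grown in DMEM with 5% fetal bovine serum at 37 °C under 5% CO2. Viability read by MTT method, IC50 values derived. Epirubicin served as positive control.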"}, "[2]": {"experiment": "Antifungal activity against Phytophthora parasitica var. nicotianae after 4 to 14 days by serial dilution method", "type": "functional", "outline": "(§2)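 Fungal strains kept on potato dextrose agar. Antifungal activity tested following NCCLS recommendations, with MIC values as the read-out. Prochloraz served as positive control.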"}, "[3]": {"experiment": "Antifungal activity against Ceratocystis paradoxa moreau after 4 to 14 days by serial dilution method", "type": "functional", "conditions": "Thielaviopsis", "outline": "as §2"}, "[4]": {"experiment": "Cytotoxicity against human A549 cells assessed as decrease in cell viability after 6 days by MTT assay", "type": "functional, cell-based", "conditions": "A549, 144 h", "outline": "as §1"}, "[5]": {"experiment": "Antifungal activity against Pestallozzia theae after 4 to 14 days by serial dilution method", "type": "functional", "outline": "as §2"}, "Alternaria brassicicola": {"test_system": "Alternaria brassicicola", "experiment": "Antifungal activity against Alternaria brassicicola after 4 to 14 days by serial dilution method", "type": "functional", "outline": "as §2"}, "[6]": {"experiment": "Antifungal activity against Bipolaris oryzae after 4 to 14 days by serial dilution method", "type": "functional", "outline": "(§3)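 Fungus maintained on potato dextrose agar. Antifungal activity determined as MIC following NCCLS (National […] for Clinical Laboratory Standards) recommendations, with prochloraz as the reference antifungal.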"}, "Colletotrichum truncatum": {"test_system": "Colletotrichum truncatum", "experiment": "Antifungal activity against Colletotrichum capsici after 4 to 14 days by serial dilution method", "type": "functional", "outline": "as §2"}, "[7]": {"experiment": "Antifungal activity against Exserohilum turcicum after 4 to 14 days by serial dilution method", "type": "functional", "conditions": "Setosphaeria turcica", "outline": "as §2"}, "[8]": {"experiment": "Cytotoxicity against human MCF7 cells assessed as decrease in cell viability after 6 days by MTT assay", "type": "functional, cell-based", "conditions": "MCF7, 144 h", "outline": "as §1"}, "Alternaria citri": {"test_system": "Alternaria citri", "experiment": "Antifungal activity against Alternaria citri after 4 to 14 days by serial dilution method", "type": "functional", "outline": "as §3"}, "[9]": {"experiment": "Antifungal activity against Diaporthe medusaea nitschke after 4 to 14 days by serial dilution method", "type": "functional", "conditions": "Diaporthe rudis", "outline": "as §2"}},
  "data": [
    {"smiles": "COc1cc(O)cc(CCc2ccc(O)c(OC)c2)c1", "note": "[GIGANTOL]", "values": [
      {"measurement": "IC50", "setting": "[1]", "result": "> 10", "unit": "µM"},
      {"measurement": "MIC", "setting": "[2]", "result": 365, "unit": "µM"},
      {"measurement": "MIC", "setting": "[3]", "result": 91.2, "unit": "µM"},
      {"measurement": "IC50", "setting": "[4]", "result": "> 10", "unit": "µM"},
      {"measurement": "MIC", "setting": "[5]", "result": 91.2, "unit": "µM"},
      {"measurement": "MIC", "setting": "Alternaria brassicicola", "result": 182, "unit": "µM"},
      {"measurement": "MIC", "setting": "[6]", "result": 182, "unit": "µM"},
      {"measurement": "MIC", "setting": "Colletotrichum truncatum", "result": 91.2, "unit": "µM"},
      {"measurement": "MIC", "setting": "[7]", "result": 182, "unit": "µM"},
      {"measurement": "IC50", "setting": "[8]", "result": "> 10", "unit": "µM"},
      {"measurement": "MIC", "setting": "Alternaria citri", "result": 91.2, "unit": "µM"},
      {"measurement": "MIC", "setting": "[9]", "result": 91.2, "unit": "µM"}
    ]},
    {"smiles": "COc1cc2c(c(O)c1OC)-c1ccc(O)cc1CC2", "note": "[EPHEMERANTHOL A]", "values": [
      {"measurement": "IC50", "setting": "[1]", "result": "> 10", "unit": "µM"},
      {"measurement": "MIC", "setting": "[2]", "result": "> 400", "unit": "µM"},
      {"measurement": "MIC", "setting": "[3]", "result": "> 400", "unit": "µM"},
      {"measurement": "IC50", "setting": "[4]", "result": "> 10", "unit": "µM"},
      {"measurement": "MIC", "setting": "[5]", "result": "> 400", "unit": "µM"},
      {"measurement": "MIC", "setting": "Alternaria brassicicola", "result": "> 400", "unit": "µM"},
      {"measurement": "MIC", "setting": "[6]", "result": "> 400", "unit": "µM"},
      {"measurement": "MIC", "setting": "Colletotrichum truncatum", "result": "> 400", "unit": "µM"},
      {"measurement": "MIC", "setting": "[7]", "result": "> 400", "unit": "µM"},
      {"measurement": "IC50", "setting": "[8]", "result": "> 10", "unit": "µM"},
      {"measurement": "MIC", "setting": "Alternaria citri", "result": "> 400", "unit": "µM"},
      {"measurement": "MIC", "setting": "[9]", "result": "> 400", "unit": "µM"}
    ]},
    {"smiles": "COc1cc(O)cc2ccc3cccc(O)c3c12", "note": "[MOSCATIN]", "values": [
      {"measurement": "IC50", "setting": "[1]", "result": "> 10", "unit": "µM"},
      {"measurement": "MIC", "setting": "[2]", "result": "> 400", "unit": "µM"},
      {"measurement": "MIC", "setting": "[3]", "result": "> 400", "unit": "µM"},
      {"measurement": "IC50", "setting": "[4]", "result": "> 10", "unit": "µM"},
      {"measurement": "MIC", "setting": "[5]", "result": "> 400", "unit": "µM"},
      {"measurement": "MIC", "setting": "Alternaria brassicicola", "result": "> 400", "unit": "µM"},
      {"measurement": "MIC", "setting": "[6]", "result": "> 400", "unit": "µM"},
      {"measurement": "MIC", "setting": "Colletotrichum truncatum", "result": "> 400", "unit": "µM"},
      {"measurement": "MIC", "setting": "[7]", "result": "> 400", "unit": "µM"},
      {"measurement": "IC50", "setting": "[8]", "result": "> 10", "unit": "µM"},
      {"measurement": "MIC", "setting": "Alternaria citri", "result": "> 400", "unit": "µM"},
      {"measurement": "MIC", "setting": "[9]", "result": "> 400", "unit": "µM"}
    ]}
  ]
}
